The sample as a whole holds a higher share of hits than the screen did.
NALP3 yeast inh = inhibitors of NALP3 inflammasome in yeast; Yeast reconstituted NLRP3/ASC/caspase-1, beta-gal luminescence, 24 h; inhibition, % at 10 µM; 330,000 tested, 0.39% active; AID 2825;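 active means inhibition of 50% or more; inactive means inhibition below 50%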;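 further: plate controls were induced DMSO wells for no effect and uninduced yeast grown without galactose for full effect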
T cruzi inh = T. cruzi replication inhibition | T. cruzi beta-gal in NIH3T3, luminescence, 90 h | inhibition, % (no concentration beside the values) | 300,000 tested, 1.4% active;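 active means mean inhibition across valid replicates above about 55%, limit read from the data; inconclusive means mean below that limit but half or more replicates reach it; inactive means mean below it, under half of replicates reach it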;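 further: signal also drops with host cell toxicity which is not excluded here; 0% = plate median of DMSO wells and 100% = zero luminescence signal; higher percent means less beta-gal luminescence so fewer parasites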
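System – NIH/3T3 host cells with β-galactosidase reporter T. cruzi · Doses – single 50 nL compound addition per well in DMSO · Reagent – 5000 T. cruzi trypomastigotes/well · Medium – Low-serum DMEM with 2% FBS · Timing – ≥90 h infection period, 3 h prior cell attachment · Evaluation – parasite load inhibition, % · Technique – GalScreen luminescence, 60 min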
Calb FLC = C. albicans growth modulation with fluconazole; C. albicans CaCi-2 + fluconazole, Alamar Blue growth, 48 h; growth inhibition, % (test concentration not listed); 300,000 tested, 0.57% active; AID 1979;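 active means growth inhibition above about 58% in most replicates, limit read from the data, passing the limit was not always enough; inconclusive means exactly half the replicates above a set limit; inactive means most replicates below a set limit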;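 further: all wells also contain fluconazole at 8 µg/ml as a sub-toxic cotreatment; 0% = median of DMSO wells and 100% = median of geldanamycin control wells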
NALP1 inh = inhibitors of NALP1 inflammasome in yeast; inhibition, % at 10 µM; S. cerevisiae NALP1/ASC/caspase-1 growth, X-gal OD620, 72 h; 280,000 tested, 0.61% active; in the data active means inhibition mostly above about 24%, no sharp cut-off; inactive means mostly below about 32%
Lmaj promast = reduces viability of Leishmania major promastigotes. resazurin fluorescence viability. inhibition, % at 10 µM. 200,000 tested, 9% active. AID 1063; in the data active means inhibition above about 50%;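 further: promastigotes grown with compound for 44 hours at 28 °C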
PolyA inhibitor = yeast polyadenylation inhibition. 300,000 tested, 0.02% active. activity score, % at 12 µM. S. cerevisiae SKY197-pL101 polyadenylation reporter, beta-gal luminescence; efflux-impaired pdr1/pdr3 knockout yeast; score 100 = 6 SD above DMSO;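 active means lowest replicate activity score at least 50, where 100 means six control SD above control mean; inconclusive means lowest score under 50 but half or more replicates reach 50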;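 further: yeast exposed to compound for 9 h at 30 °C; higher score means more reporter readthrough which indicates perturbed polyadenylation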
The depositor's hits bear a star; u = inconclusive; x = not tested or not shown.

SMILES | NALP3 yeast inh | T cruzi inh | Calb FLC | NALP1 inh | Lmaj promast | PolyA inhibitor
CCOc1ccc(C2=NNC(c3cccs3)=Nc3ccc(OC)cc32)cc1OCC | 2.7 | 22.4 | 3.5 | 20.7 | 67.0* | -7.8
N=C1/C(=C/c2cccn2Cc2ccc(Cl)cc2)C(=O)N=C2SC=CN12 | -0.3 | -12.0 | 15.4 | 17.5 | -3.6 | -19.7
Cc1cc(C(=O)N2CCCc3ccccc32)ccc1[N+](=O)[O-] | 34.6 | -8.4 | -8.0 | 6.3 | x | -8.1
CC1CCN(c2nc(-c3ccncc3)nc3ccccc23)CC1 | -6.4 | 51.0 | 2.1 | 0.3 | 98.9* | -56.5
Cc1ccc(-c2[nH]c(-c3ccc(Cl)cc3)nc2SCC(=O)NCC2CCCO2)cc1 (configuration not stated) | 13.3 | 13.8 | -4.2 | 12.4 | 69.7* | 6.8
c1ccc(Cn2ncc3c(N4CCOCC4)ncnc32)cc1 | -1.5 | -18.7 | 0.1 | -87.9 | -7.7 | 5.9
O=S(=O)(CCSc1ccc(C(F)(F)F)cn1)c1ccc(Cl)cc1 | 18.2 | -12.1 | -9.3 | 2.4 | x | -1.1
COc1ccc(CN(C)S(=O)(=O)c2nnc(NC(=O)c3cccc(F)c3)s2)cc1OC | 8.5 | 5.6 | 10.9 | 20.7 | x | 12.9
Oc1ccc(Nc2nc3ccccc3nc2Nc2ccc(O)cc2)cc1 | 9.8 | 71.2* | 42.3 | -5.0 | 92.2* | 3.3
COc1ccccc1-c1nc2cc3ccccc3cc2nc1-c1ccccc1 | 9.6 | 20.9 | u | 17.8 | 20.3 | -16.3
Cc1ccc(Nc2c(-c3ccccn3)nc3ccc(C)cn23)cc1 | 46.7 | 44.7 | u | -35.6 | 100.5* | 3.1
COc1cccc(NC(=O)Nc2cc(C)ccc2OC)c1 | 35.8 | 20.5 | 20.4 | 1.2 | 10.0 | 4.7
CCOc1cccc2cc(C(=O)N3CCN(C/C=C/c4ccccc4)CC3)c(=O)oc12 | -10.3 | 12.3 | 3.9 | 11.6 | 96.0* | -5.9
CC(C)(C)OC(=O)N1CCC(NC(=O)c2nc[nH]c2C(=O)N2CCN(c3ccccc3)CC2)CC1 | 10.7 | x | x | x | x | x
CCOC(=O)N1CCN(S(=O)(=O)c2ccc(C(=O)NNc3nc4cc(C)cc(C)c4s3)cc2)CC1 | 7.6 | 48.5 | -0.7 | 28.2 | 20.8 | -0.1
COc1ccc(/C=N/NC(=O)c2cc(O)c(O)c(O)c2)cc1Cn1cc([N+](=O)[O-])cn1 | x | -15.7 | 96.7* | -0.3 | -8.2 | 14.1
C=CCOc1ccc(/C=N/NC(=O)CN(c2cc(Cl)ccc2OC)S(=O)(=O)c2ccc(C)c([N+](=O)[O-])c2)cc1 | 17.5 | 1.6 | 4.9 | 3.4 | 97.4* | 0.4
BrC(/C=N/N1CCN(Cc2ccccc2)CC1)=C/c1ccccc1 | -4.7 | 7.8 | 1.9 | -3.8 | x | -19.1
Cc1nn(Cc2ccc(C(=O)NN)o2)c(C)c1Cl | 6.5 | 9.0 | -14.2 | 21.7 | x | 1.8
Oc1ccc(C=Nc2ccccc2-c2nc3ccccc3[nH]2)cc1 | 25.9 | 12.3 | -25.5 | 9.5 | 12.8 | -0.4
O=S(=O)(NC1CC1)c1ccc(S(=O)(=O)N2CCCc3ccccc32)cc1 | 10.3 | -10.3 | 20.6 | 0.5 | 94.7* | -0.3
COc1ccc(Br)cc1CNC(=O)CN1C(=O)C(c2ccccc2)Oc2cccnc21 (configuration not stated) | -5.5 | 35.7 | -7.5 | -2.3 | x | -9.2
CCOc1cc(/C=C2\SC(=N)N(c3nccs3)C2=O)ccc1OCCN1CCOCC1 | -0.8 | -2.6 | -1.9 | 22.5 | 96.9* | 20.2
CCC(C)N(C(=O)CSc1nc(C)c(C)c(C)c1C#N)C1CCS(=O)(=O)C1 (configuration not stated) | 16.9 | x | x | x | x | x
O=C(COC(=O)c1ccc(O)cc1)Nc1ccccc1-c1ccccc1 | 36.0 | 7.5 | 4.9 | x | 56.7* | 22.1
SMILES | NALP3 yeast inh | T cruzi inh | Calb FLC | NALP1 inh | Lmaj promast | PolyA inhibitor
COc1ccccc1CNCC(=O)Nc1ccc(C(F)(F)F)cc1 | 16.9 | -5.0 | 1.8 | x | x | 16.9
Cc1ccn2c(NC3CCCC3)c(-c3ccccn3)nc2c1 | 6.3 | 65.3* | -23.9 | -12.1 | 100.6* | -5.2
O=S(=O)(c1ccc(-c2csc(-c3cccnc3)n2)cc1)N1CCOCC1 | -49.5 | 14.5 | 3.9 | 1.6 | 68.4* | 11.8
Clc1ccc(CN(Cc2ccccc2)C(c2cccs2)c2nnnn2C2CCCC2)cc1 (configuration not stated) | 10.2 | 50.2 | -4.3 | -1.1 | 86.8* | -3.8
CC(C)(C)C1C/C(=C/c2ccccn2)C(=O)/C(=C/c2ccccn2)C1 (configuration not stated) | 26.5 | 40.3 | 0.6 | -7.9 | 100.6* | 19.3
COc1ccccc1/C=C1/C(=O)N(c2cc(C)cc(C)c2)C(c2cccc([N+](=O)[O-])c2)S1(=O)=O (configuration not stated) | 9.0 | 3.5 | -16.9 | 17.0 | 18.9 | -13.2
COc1ccc(OC)c(N2Cc3cc(C)c(C)cc3C2)c1 | 33.5 | u | -7.2 | 36.1 | 86.5* | 12.6
CS(=O)(=O)c1ccc(Cl)c(NC(=O)CSc2nc3ccccc3c(=O)n2CCCN2CCOCC2)c1 | -1.8 | 8.9 | -0.8 | 13.3 | 85.3* | 3.2
Cc1ccc(C)c(/C=C/C(=O)c2ccccc(=O)c2O)c1 | x | 58.4* | 98.2* | 27.8 | 99.4* | 16.5
COCCNC(=S)Nc1ccc2nc(N3CCCC3)cc(C)c2c1 | 15.4 | 13.9 | -1.2 | 33.9 | 99.9* | 13.2
COc1ccc(N2CCN(C(=O)CCCN3C(=O)c4cccc5cccc(c45)C3=O)CC2)cc1 | 20.3 | 74.8* | 8.4 | -9.2 | 98.4* | -2.6
COc1ccccc1NC(=O)c1ccc(NC(=O)CSc2n[nH]c(N)n2)cc1 | -0.3 | -9.9 | 19.8 | 5.7 | 65.0* | -0.1
COc1ccc(S(=O)(=O)Nc2ccccc2OC)cc1NC(=O)c1cc2ccccc2oc1=O | -0.7 | -7.1 | -3.6 | 33.6 | -3.9 | 16.5
O=c1[nH]ncc(N2CCN(C(c3ccccc3)c3ccccc3)CC2)c1Cl | -7.2 | 31.9 | 5.6 | 40.3 | 92.9* | -5.7
OCCC1CN(Cc2nc3c(s2)CCCC3)CCN1Cc1ccccc1 (configuration not stated) | -0.4 | 39.8 | 4.4 | 9.9 | x | -3.7
O=C(/C=C/c1cccs1)c1ccc([N+](=O)[O-])cc1 | 8.0 | -2.7 | 5.4 | 42.8* | x | 0.0
Cc1ccc(O)c(C(=O)c2cnc3c(c2)c(=O)n(C)c(=O)n3C)c1 | 3.9 | -1.2 | -5.3 | 7.6 | -3.1 | 15.4
Cc1cccc(OCC(=O)N/N=C/c2cc([N+](=O)[O-])ccc2N2CCOCC2)c1 | 10.3 | 9.6 | 9.1 | 24.4 | 86.7* | -13.1
COc1ccc(Cn2nc(C)n(N(C)c3ncc(C(F)(F)F)cc3Cl)c2=O)cc1 | 26.5 | -4.9 | -20.0 | 29.7 | 98.7* | -4.9
C=CCn1c(O)c(N=NC(=O)OCC)c2ccccc21 | 1.7 | 1.1 | 6.4 | 24.3 | -6.1 | -7.3
CP(=O)(Nc1cc(Cl)ccc1Cl)c1nc2c(s1)CCCC2 (configuration not stated) | 7.4 | 10.0 | -4.9 | x | x | 0.2
CN(C)CCNC(=S)NC1CCCCC1 | 23.5 | -3.8 | -5.3 | -11.1 | -0.7 | 11.6
OC(COC(c1ccccc1)c1ccccc1)CN1CCOCC1 (configuration not stated) | 3.2 | -3.6 | -14.8 | -0.9 | 3.1 | 23.1
CC1CCN(C(=O)c2ccc3c(c2)OCO3)CC1 | 4.2 | -5.8 | -0.1 | 11.7 | x | 18.3

Screens deposited in PubChem by several laboratories.
